V1aR counter – agonists of human V1a receptor, primary screen, counter-screen for OXTR agonist project, fluorescence, CHO-V1R cells. AID 2797, 2010. Vasopressin V1a receptor (Homo sapiens), P37288. 320,000 tested, 0.25% active. activation, % at 3 µM. Fluo-8 calcium fluorescence, agonist mode; 0% DMSO, 100% 3 nM vasopressin;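 active = activation above the mean activation of all tested compounds plus 3 SD, per screening run, cut at about 20% in these data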;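 also: signal is peak over basal fluorescence ratio across a 100 second FLIPR read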
TRPML3 agonist – human TRPML3 channel agonists, primary screen, cell-based, HEK293 TRPML3-YFP, Fluo-8 calcium fluorescence, 3 µM; Mucolipin-3 (Homo sapiens), Q8TDD5; 100% = the carbachol control signal; activation, % at 3 µM; 220,000 tested, 0.29% active; AID 1448, 2008;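 active = activation above its plate's cutoff, the mean activation of the plate's test wells plus 3 SD, cut at about 12% in these data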
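Material: TRPML3-YFP stable HEK293 cells | Dosing: One concentration, 3 µM nominal, 0.3% DMSO | Timing: 125 s total fluorescence read per well | Technique: Fluo-8 calcium dye fluorescence, ex 470-495, em 515-575 nm | Measure: Percent activation from peak-to-basal fluorescence ratio, scaled between DMSO and carbachol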
TRPN1 ag – zebrafish TRPN1 channel agonists, primary screen, cell-based, HEK293, calcium fluorescence; transient receptor potential cation channel N1 (TRPN1/NompC), Danio rerio; HEK293 zebrafish TRPN1-YFP, Fluo-8 calcium fluorescence; 100% = response to 87 µM carbachol; activation, % at 3 µM; 220,000 tested, 0.18% active; AID 1424, 2008;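 active = activation above its plate's cutoff, the mean activation of test wells on that plate plus 3 SD, cut at about 19% in these data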
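Material: zebrafish TRPN1-YFP in HEK293 cells. Doses: one dose of 3 µM, 0.3% DMSO. Incubation: dye 1 h 37 °C plus 30 min RT. Measured by: intracellular calcium fluorescence with Fluo-8.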
OXTR potentiator – human OXTR potentiators, primary screen, fluorescence, CHO-OTR cells, Fluo-8 calcium | activation, % at 3 µM | 320,000 tested, 0.061% active | Fluo-8 calcium fluorescence, potentiator mode; 0% = oxytocin EC15, 100% = EC100;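 active = activation above that plate's cutoff, the mean activation of tested compounds plus 3 SD, cut at about 6.6% in these data, passing the limit was not always enough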
Target sequence (P30559 whole entry, looked up): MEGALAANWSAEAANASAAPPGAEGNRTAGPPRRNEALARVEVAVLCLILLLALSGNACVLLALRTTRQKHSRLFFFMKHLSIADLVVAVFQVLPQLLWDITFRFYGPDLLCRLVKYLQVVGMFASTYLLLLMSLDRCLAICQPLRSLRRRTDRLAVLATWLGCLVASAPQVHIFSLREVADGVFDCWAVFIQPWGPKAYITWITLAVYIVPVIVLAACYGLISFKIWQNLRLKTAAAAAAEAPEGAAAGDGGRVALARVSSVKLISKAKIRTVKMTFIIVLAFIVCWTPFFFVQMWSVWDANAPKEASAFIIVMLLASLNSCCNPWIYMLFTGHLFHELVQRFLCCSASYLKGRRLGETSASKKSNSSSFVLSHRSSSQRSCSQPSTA
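Measured by – Fluo-8 calcium dye fluorescence · Test system – human OTR in CHO cells · Dosing – one concentration, 3.0 µM compound · Controls – EC15 oxytocin alone as 0%, 75 nM oxytocin as 100% · Evaluation – normalized max/min fluorescence ratio, % activation · Timing – 6 min pre-incubation, 100 s read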
OXTR ag – human OXTR agonists, primary screen, fluorescence, CHO-OTR cells, Fluo-8 calcium. Fluo-8 calcium fluorescence; normalized: DMSO 0%, oxytocin 100%. activation, % at 3 µM. 320,000 tested, 0.32% active;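 active = activation above the mean of all tested compounds plus 3 SD, cutoff set per screening run, cut at about 20% in these data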;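 also: peak over basal fluorescence ratio from a 100 s FLIPR kinetic read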
TRPN1 ag 2 – zebrafish TRPN1 channel agonists, counter-screen for TRPML3 agonist project, cell-based, HEK293 TRPN1-YFP, Fluo-8 calcium; shares compounds with TRPML3 agonist; Fluo-8 calcium fluorescence; scaled: carbachol wells 100%, DMSO wells 0%; activation, % at 3 µM; 310 tested, 10% active; AID 1525, 2009;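 active = mean activation over replicates above a set limit taken from the earlier TRPN1 channel primary screen, cut at about 19% in these data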
TRPML3 confirm – human TRPML3 channel agonists, confirmation, cell-based, HEK293 TRPML3-YFP, Fluo-8 calcium, triplicate. AID 1526, 2009. shares compounds with TRPML3 agonist. activation, % at 3 µM. 310 tested, 80% active. Fluo-8 calcium fluorescence; 100% set by carbachol, 0% by DMSO;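 active = activation above a set limit derived from the earlier primary screen, cut at about 12% in these data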
A number is an active result; – = inactive; · = not tested or not shown. Shown are actives, neighbours in structure and some others; about 0.55% of the full set was active somewhere.

SMILES	V1aR counter	TRPML3 agonist	TRPN1 ag	OXTR potentiator	OXTR ag	others
Cc1ccccc1C1=NC(C(F)(F)F)(C(F)(F)F)c2c(n(C)c(=O)n(C)c2=O)N1	–	–	–	–	–
COc1ccccc1CC(=O)Nc1ccc([N+](=O)[O-])cc1O	–	–	20.9	–	–
COC(=O)c1cnc(N2CCCN(S(=O)(=O)c3ccccc3)CC2)nc1C(F)(F)F	–	13.5	–	–	–	TRPN1 ag 2=–;TRPML3 confirm=13.2
COc1ccc(N2C(=O)C(F)(F)C2c2cccc(F)c2)cc1 (configuration not stated)	–	–	–	–	–
Cc1ccc(S(=O)(=O)Nc2cccc(C(=O)NC3CCN(Cc4ccccc4)CC3)c2)cc1F	–	·	·	–	–
CSc1nc2ccccc2nc1N(C)S(=O)(=O)c1ccc(C)cc1	–	21.0	–	–	–	TRPN1 ag 2=–;TRPML3 confirm=25.9
Cc1cc(S(=O)(=O)N2CCCCCC2)c(Cl)cc1Cl	–	25.9	–	–	–	TRPN1 ag 2=–;TRPML3 confirm=26.7
Cc1ccc(-n2nc3c(N4CCN(c5ccccc5)CC4)nnc(C)c3c2C)cc1	·	–	–	·	·
O=C(Cn1cncn1)NCCCc1ccccc1	–	–	–	–	–
COc1ccc(CCNC(=O)COc2ccc(N(C)S(=O)(=O)c3ccc(Cl)cc3)cc2)cc1	·	44.3	–	·	·	TRPN1 ag 2=–;TRPML3 confirm=40.8
CCN(CC)c1ccc2cc(-c3nc(-c4ccc(OC)cc4)cs3)c(=O)oc2c1	297	67	64	–	454
COc1ccc(S(=O)(=O)N2CCOCC2)cc1C(=O)N(C)Cc1ccco1	–	·	·	–	–
CCc1nnc(NC(=O)COc2ccc(N(C)S(=O)(=O)c3ccc(C)cc3)cc2)s1	·	23.0	–	·	·	TRPN1 ag 2=–;TRPML3 confirm=63.1
COc1ccc(NC(C)=O)cc1NC(=O)c1ccc(Cl)cc1	–	–	–	–	–
COc1cc(C)nc(N(Cc2ccccc2)S(=O)(=O)c2ccc(C)cc2)n1	–	27.5	–	–	–	TRPN1 ag 2=–;TRPML3 confirm=50.5
CC1(C)CCN2CCC(C)(C)c3c(O)ccc1c32	28	·	·	–	25
CC1CCCCC1NC(=O)CN1C(=O)CSc2cc(S(=O)(=O)N3CCCCCC3)ccc21 (configuration not stated)	–	32.6	–	–	–	TRPN1 ag 2=–;TRPML3 confirm=–
CNC(=O)c1c(NC(=O)CS(=O)(=O)c2ccccc2)sc(C)c1C	–	·	·	–	–
COc1ccc(NC(C)(C)c2nnnn2-c2c(C)cccc2C)cc1	–	21.0	–	–	–	TRPN1 ag 2=–;TRPML3 confirm=–
CCOc1cccc(C2C(C(=O)c3ccco3)=C(O)C(=O)N2c2nnc(C)s2)c1 (configuration not stated)	–	·	·	–	–
N=C1SCC(=O)N1c1ncc(Cc2ccccc2Cl)s1	·	137.4	–	·	·	TRPN1 ag 2=–;TRPML3 confirm=169.9
COc1cccc2c1O/C(=N\O)C(C(=O)Nc1ccc(C)cc1)C2 (configuration not stated)	–	·	·	–	–
COc1ccc(C(=O)c2c3ccc(OC)cc3[n+]([O-])n2Cc2ccc(C(N)=O)cc2)cc1	–	·	·	–	–
CCn1c(SCC(=O)Nc2ccc(C)cc2)nc(O)cc1=O	–	–	–	–	–
O=C(C[C@H]1C/C=C\CC[C@H](Cc2ccc(F)cc2)C(=O)O[C@@H](c2ccccc2)CNC1=O)N[C@H](CO)Cc1ccccc1	52	·	·	–	33
SMILES	V1aR counter	TRPML3 agonist	TRPN1 ag	OXTR potentiator	OXTR ag	others
COc1ccccc1C(=O)NCC(=O)OCC(=O)c1ccc2c(c1)-c1ccccc1C2	–	–	–	–	–
COc1ccc(S(=O)(=O)NC2CCCC2)c(Cl)c1Cl	–	34.5	–	–	–	TRPN1 ag 2=–;TRPML3 confirm=47.8
O=C(COC(=O)C(Cc1ccccc1)NC(=O)c1ccc(Cl)cc1)c1ccc(Cl)cc1 (configuration not stated)	–	–	–	–	–
CCOCCCNc1nc2c(C)cccn2c(=O)c1/C=C1\SC(=S)N(CC(C)C)C1=O	–	–	–	–	–
N=C1SCC(=O)N1c1ncc(Cc2cccc(Cl)c2)s1	·	45.1	–	·	·	TRPN1 ag 2=–;TRPML3 confirm=25.8
CCCCCN(C(=O)CCC(=O)OCc1cc(C)ccc1C)c1c(N)n(CCCC)c(=O)[nH]c1=O	–	·	·	–	–
CCc1ccc(C2=NN(CCC(=O)NCc3cccs3)C(=O)CC2)cc1	–	–	–	–	–
CCOC(=O)Cc1cnc(NC(=O)Cn2nnc(-c3ccc(OCC)cc3)n2)s1	–	–	–	–	–
CC(C)=C1C2CCC1C(C(=O)NCc1ccccc1)C2C(=O)O (configuration not stated)	–	18.0	–	–	–	TRPN1 ag 2=–;TRPML3 confirm=–
CCNC(=S)N(Cc1cccs1)Cc1cc2cc(OCC)ccc2[nH]c1=O	–	16.8	–	–	–	TRPN1 ag 2=–;TRPML3 confirm=16.4
COC(=O)c1cc(S(=O)(=O)N(C)C2CCCCC2)oc1C	–	–	–	–	–
O=C1C=C(NNC(=O)c2ccncc2)CC(c2ccccc2)C1 (configuration not stated)	–	18.7	–	–	–	TRPN1 ag 2=–;TRPML3 confirm=–
CCOC(=O)c1c(CSc2ccc(C)cc2)oc2ccc(O)cc12	–	29.9	–	–	–	TRPN1 ag 2=–;TRPML3 confirm=46.1
O=C(O)c1ccccc1C(=O)Nc1cccc([N+](=O)[O-])c1	–	–	–	–	–
COc1ccc(N2C(=O)C(F)(F)C2c2ccccc2F)cc1 (configuration not stated)	·	21.4	–	·	·	TRPN1 ag 2=–;TRPML3 confirm=33.7
CCOc1c(S(=O)(=O)N2CCCC2)ccc(Cl)c1Cl	–	19.5	–	–	–	TRPN1 ag 2=–;TRPML3 confirm=41.1
Cc1ccc(S(=O)(=O)N(C)c2ccc(OCC(=O)Nc3nnc(C4CC4)s3)cc2)cc1	·	43.9	–	·	·	TRPN1 ag 2=–;TRPML3 confirm=52.9
COC(=O)CSc1ccsc1C(=O)O	–	–	–	–	–
O=C(N1CCCCCC1)N1CCN(S(=O)(=O)c2ccccc2)CC1	–	–	–	–	–
CCOc1cc(CN2CCN(c3ncccn3)CC2)ccc1OC	–	·	·	–	–
